Activity and Inhibition data for 16 molecules are collected here from ChEMBL document CHEMBL1146361, “Studies on acyclic pyrimidines as inhibitors of mycobacteria” (Bioorg Med Chem, 2007).

Active and inactive are the calls of the source. No cut-off for these calls is given here.

One assay deals with Enterococcus faecalis. As to the kind of experiment: Antibacterial activity against Enterococcus faecalis up to 100 ug/ml after 16 to 20 hrs by broth microdilution method. In kind it is functional, organism-based.
The subject of the next assay is Streptococcus pneumoniae. As to the kind of experiment: Antibacterial activity against Streptococcus pneumoniae up to 100 ug/ml after 16 to 20 hrs by broth microdilution method. The format is functional, organism-based.
The subject of another assay is Bacillus subtilis. Description: Antibacterial activity against Bacillus subtilis up to 100 ug/ml after 16 to 20 hrs by broth microdilution method. In kind it is functional, organism-based.
A further assay relates to Escherichia coli. Description: Antibacterial activity against Escherichia coli up to 100 ug/ml after 16 to 20 hrs by broth microdilution method. In kind it is functional, organism-based. Background: In broth dilution the organism is exposed to a series of concentrations in liquid medium.
Another assay concerns Salmonella typhimurium. As to the kind of experiment: Antibacterial activity against Salmonella Typhimurium up to 100 ug/ml after 16 to 20 hrs by broth microdilution method. In kind it is functional, organism-based. Particulars: Salmonella enterica subsp. enterica serovar Typhimurium.
A further assay has as its system Proteus vulgaris. As to the kind of experiment: Antibacterial activity against Proteus vulgaris up to 100 ug/ml after 16 to 20 hrs by broth microdilution method. In kind it is functional, organism-based.
In assay [1] the test system is Staphylococcus epidermidis. As to the kind of experiment: Antibacterial activity against Staphylococcus epidermidis up to 100 ug/ml after 16 to 20 hrs by broth microdilution method. The format is functional, organism-based.
A further assay has as its system Mycobacterium avium. As to the kind of experiment: Antimycobacterial activity against Mycobacterium avium ATCC 25291. The format is functional. Also on record: concentration or dose not given beside the values. In outline:
(§1)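 Compounds in DMSO (100× highest final concentration), diluted in 7H9GC; tested at 100, 50, 10 and 1 µg/mL in triplicate, three experiments. Frozen inoculum diluted in 7H9GC. Read visually and spectrophotometrically. […], mean given. Visual MIC = lowest concentration preventing blue-to-pink change.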

For another assay, the system named is Staphylococcus aureus. As to the kind of experiment: Antibacterial activity against Staphylococcus aureus up to 100 ug/ml after 16 to 20 hrs by broth microdilution method. In kind it is functional, organism-based.
The subject of assay [2] is Mycobacterium tuberculosis. Description: Antimycobacterial activity against Mycobacterium tuberculosis H37Ra by MABA. The format is functional. Also on record: concentration or dose not given beside the values. The essentials:
as §1
On the technique in general: Alamar Blue is a resazurin reagent that responds to reducing activity.

For another assay, the system named is Pseudomonas aeruginosa. Description: Antibacterial activity against Pseudomonas aeruginosa up to 100 ug/ml after 16 to 20 hrs by broth microdilution method. In kind it is functional, organism-based.

The term Inhibition denotes the relative decrease from the control value, in per cent. With `O=c1[nH]c(=O)n(COCCO)cc1Br`, the result with Enterococcus faecalis, with Streptococcus pneumoniae, with Bacillus subtilis, in the assay with Escherichia coli, with Salmonella typhimurium and with Proteus vulgaris was inactive. For the same molecule, the result (in assay [1]; with Staphylococcus aureus; with Pseudomonas aeruginosa) was inactive. The Inhibition (in the assay on Mycobacterium avium; in assay [2]) was 0% in each case.
`O=c1[nH]c(=O)n(COCCO)cc1F`: the outcome in the assay with Enterococcus faecalis, with Streptococcus pneumoniae, in the assay on Bacillus subtilis, with Escherichia coli, in the assay on Salmonella typhimurium and with Proteus vulgaris was inactive. The outcome (in assay [1]; in the assay on Staphylococcus aureus; with Pseudomonas aeruginosa) was inactive. The Inhibition (with Mycobacterium avium; in [2]) was 0% in each case.
As to `O=c1[nH]c(=O)n(COCCO)cc1[N+](=O)[O-]`, the result in the assay on Enterococcus faecalis, with Streptococcus pneumoniae, in the assay with Bacillus subtilis, with Escherichia coli, in the assay on Salmonella typhimurium and in the assay on Proteus vulgaris was inactive. Besides, the outcome (in assay [1]; with Staphylococcus aureus; with Pseudomonas aeruginosa) was inactive. For the same molecule, the Inhibition (in the assay with Mycobacterium avium; in [2]) was 0% each time.
As for `O=c1[nH]c(=O)n(COC(CO)CO)cc1I` [IODACYCLUR], the outcome in the assay with Enterococcus faecalis, in the assay with Streptococcus pneumoniae, with Bacillus subtilis, in the assay on Escherichia coli, with Salmonella typhimurium and with Proteus vulgaris was inactive. For the same molecule, the outcome (in [1]; with Staphylococcus aureus; in the assay on Pseudomonas aeruginosa) was inactive. The Inhibition (with Mycobacterium avium; in assay [2]) was 0% throughout.
On to `C=Cc1cn(COCCO)c(=O)[nH]c1=O`, for which the result in the assay on Enterococcus faecalis, in the assay on Streptococcus pneumoniae, in the assay on Bacillus subtilis, in the assay with Escherichia coli, in the assay with Salmonella typhimurium and with Proteus vulgaris was inactive. Also, the outcome (in [1]; with Staphylococcus aureus; in the assay on Pseudomonas aeruginosa) was inactive. The Inhibition (with Mycobacterium avium; in assay [2]) was 0% throughout.
As to `Nc1cn(COCCO)c(=O)[nH]c1=O`, the outcome with Enterococcus faecalis, in the assay on Streptococcus pneumoniae, in the assay with Bacillus subtilis, in the assay with Escherichia coli, in the assay on Salmonella typhimurium and with Proteus vulgaris was inactive. Besides, the outcome (in [1]; in the assay on Staphylococcus aureus; with Pseudomonas aeruginosa) was inactive. Further, the Inhibition (in the assay with Mycobacterium avium; in assay [2]) was 0% in each case.
`[N-]=[N+]=NC(CCl)c1cn(COC(CO)CO)c(=O)[nH]c1=O` (stereo unspecified): the outcome in the assay on Enterococcus faecalis, in the assay with Streptococcus pneumoniae, in the assay with Bacillus subtilis, in the assay with Escherichia coli, in the assay with Salmonella typhimurium and in the assay on Proteus vulgaris was inactive. Also, the result (in assay [1]; in the assay with Staphylococcus aureus; in the assay on Pseudomonas aeruginosa) was inactive. For the same molecule, the Inhibition (with Mycobacterium avium; in assay [2]) was 0% throughout.
For `[N-]=[N+]=NC(CI)c1cn(COC(CO)CO)c(=O)[nH]c1=O` (stereo unspecified), the result in the assay on Enterococcus faecalis, in the assay with Streptococcus pneumoniae, in the assay with Bacillus subtilis, with Escherichia coli, in the assay on Salmonella typhimurium and with Proteus vulgaris was inactive. Also, the outcome (in assay [1]; in the assay on Staphylococcus aureus; in the assay with Pseudomonas aeruginosa) was inactive. In addition, the Inhibition (in the assay with Mycobacterium avium; in assay [2]) was 0% each time.
Regarding `CCCCCCCCCCC#Cc1cn(COCCO)c(=O)n(C#CCCCCCCCCCC)c1=O`, the outcome in the assay on Enterococcus faecalis, in the assay on Streptococcus pneumoniae, in the assay with Bacillus subtilis, in the assay on Escherichia coli, with Salmonella typhimurium and in the assay on Proteus vulgaris was inactive. In addition, the result (in assay [1]; in the assay with Staphylococcus aureus; in the assay on Pseudomonas aeruginosa) was inactive. Further, the Inhibition (in the assay with Mycobacterium avium; in [2]) was 0% in each case.
Regarding `C=Cc1cn(COC(CO)CO)c(=O)[nH]c1=O`, the outcome with Enterococcus faecalis, in the assay on Streptococcus pneumoniae, in the assay with Bacillus subtilis, with Escherichia coli, in the assay with Salmonella typhimurium and in the assay with Proteus vulgaris was inactive. Further, the outcome (in [1]; in the assay on Staphylococcus aureus; in the assay on Pseudomonas aeruginosa) was inactive. The Inhibition (with Mycobacterium avium; in [2]) was 0% in each case.
As for `O=c1[nH]c(=O)n(COCCO)cc1I`, the outcome with Enterococcus faecalis, in the assay with Streptococcus pneumoniae, in the assay on Bacillus subtilis, in the assay with Escherichia coli, with Salmonella typhimurium and with Proteus vulgaris was inactive. Also, the outcome (in [1]; in the assay with Staphylococcus aureus; with Pseudomonas aeruginosa) was inactive. Further, the Inhibition (in the assay with Mycobacterium avium; in assay [2]) was 0% in each case.
As to `O=c1ccn(COCCO)c(=O)[nH]1`, the outcome in the assay on Enterococcus faecalis, in the assay on Streptococcus pneumoniae, in the assay with Bacillus subtilis, in the assay with Escherichia coli, in the assay with Salmonella typhimurium and with Proteus vulgaris was inactive. Further, the result (in assay [1]; in the assay on Staphylococcus aureus; in the assay with Pseudomonas aeruginosa) was inactive. In addition, the Inhibition (in the assay on Mycobacterium avium; in assay [2]) was 0% in each case.
As to `O=c1[nH]c(=O)n(COCCO)cc1Cl`, the result in the assay with Enterococcus faecalis, with Streptococcus pneumoniae, with Bacillus subtilis, in the assay with Escherichia coli, in the assay with Salmonella typhimurium and in the assay on Proteus vulgaris was inactive. Also, the outcome (in assay [1]; in the assay with Staphylococcus aureus; in the assay on Pseudomonas aeruginosa) was inactive. The Inhibition (in the assay on Mycobacterium avium; in assay [2]) was 0% in each case.
With `C=C(N=[N+]=[N-])c1cn(COC(CO)CO)c(=O)[nH]c1=O`, the result in the assay with Enterococcus faecalis, with Streptococcus pneumoniae, with Bacillus subtilis, in the assay on Escherichia coli, in the assay with Salmonella typhimurium and in the assay with Proteus vulgaris was inactive. In addition, the result (in [1]; with Staphylococcus aureus; with Pseudomonas aeruginosa) was inactive. The Inhibition (in the assay with Mycobacterium avium; in [2]) was 0% each time.
As to `[N-]=[N+]=NC(CBr)c1cn(COC(CO)CO)c(=O)[nH]c1=O` (stereo unspecified), the result with Enterococcus faecalis, with Streptococcus pneumoniae, in the assay with Bacillus subtilis, in the assay on Escherichia coli, in the assay on Salmonella typhimurium and in the assay with Proteus vulgaris was inactive. Further, the result (in assay [1]; in the assay on Staphylococcus aureus; in the assay with Pseudomonas aeruginosa) was inactive. The Inhibition (in the assay on Mycobacterium avium; in assay [2]) was 0% each time.
In the case of `CCc1cn(COCCO)c(=O)[nH]c1=O`, the outcome in the assay with Enterococcus faecalis, with Streptococcus pneumoniae, in the assay on Bacillus subtilis, in the assay with Escherichia coli, in the assay on Salmonella typhimurium and in the assay on Proteus vulgaris was inactive. The result (in assay [1]; in the assay with Staphylococcus aureus; in the assay with Pseudomonas aeruginosa) was inactive. In addition, the Inhibition (in the assay on Mycobacterium avium; in assay [2]) was 0% each time.
